Calls of active or inactive are those of the source. No cut-off for these calls is given here.
Tests used:
Homo sapiens [1] = organism: Homo sapiens; test: Inhibition of Kras:GDP:SOS complex (unknown origin) at 200 uM after 2.5 hrs by HTRF method
Method in brief: (§1)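 Biotin-KRas-GDP plus SOS preincubated with compound (200 μM final during preincubation) 2.5 h ambient; streptavidin-europium in DTT-containing buffer added, 4 h. GST-Raf/anti-GST-XL665 plus GTPγS then added; final 3 nM KRas, 1 µM SOS, 1 μM GTPγS. HTRF read at 60 min; inhibition relative to DMSO (0%) and no-KRas (100%) controls.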

[2] = biological target: GTPase KRas (Homo sapiens) (UniProt P01116); test: Inhibition of biotinylated KRas-GDP (unknown origin) at 200 uM incubated for 2.5 hrs followed by SOS addition measured after 4 hrs by HTRF method
Sequence of GTPase KRas (Homo sapiens) (P01116 whole entry, looked up): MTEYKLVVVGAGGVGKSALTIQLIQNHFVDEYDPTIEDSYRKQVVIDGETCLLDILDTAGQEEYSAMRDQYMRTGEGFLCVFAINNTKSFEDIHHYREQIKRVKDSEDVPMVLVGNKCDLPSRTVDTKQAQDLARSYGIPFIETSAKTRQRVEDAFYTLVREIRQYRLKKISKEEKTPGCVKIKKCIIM
Method in brief: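 Biotin-KRas-GDP preincubated with compound (200 μM final during preincubation) 2.5 h ambient; streptavidin-europium then SOS added, 4 h equilibration. GST-Raf/anti-GST-XL665 premix plus GTPγS added to start exchange; final 3 nM KRas, 1 µM SOS, 1 μM GTPγS, 10 nM GST-Raf. HTRF read at 60 min (665/615 nm); inhibition relative to DMSO (0%) and no-KRas (100%) controls.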

Homo sapiens [3] = organism: Homo sapiens; test: Inhibition of SOS (unknown origin) at 200 uM incubated for 2.5 hrs followed by KRas-GDP addition measured after 4 hrs by HTRF method
Method in brief: as §1, with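 “SOS” for “Biotin-KRas-GDP plus SOS”, “then biotin-KRas-GDP” for “in DTT-containing buffer”, “started exchange;” for “then added;”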

[4] = biological target: GTPase KRas (Homo sapiens) (UniProt P01116); test: Time dependent inhibition of wild-type KRas (unknown origin) assessed as SOS-mediated MANT-dGDP displacement at 200 uM by microplate reader analysis
Method in brief: (§2)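 KRas (WT, G12V or G12C) preequilibrated 4 h with SOS and MANT-dGDP in HEPES/NaCl/MgCl2/Tween-20 buffer; added to compound (200 μM final). Fluorescence read kinetically (ex 350/em 450 nm) to 85 min; each well referenced to time zero and to DMSO controls.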

[5] = tested on: GTPase KRas (Homo sapiens), P01116 [G12V]; test: Time dependent inhibition of KRas G12V mutant (unknown origin) assessed as SOS-mediated MANT-dGDP displacement at 200 uM by microplate reader analysis; method in brief: as §2
Sequence of GTPase KRas (Homo sapiens), P01116 [G12V] (P01116 whole entry G12V): as the sequence (P01116 whole entry, looked up) above, with G12V counted along it

[6] = tested on: GTPase KRas (Homo sapiens), P01116 [G12C]; test: Time dependent inhibition of KRas G12C mutant (unknown origin) assessed as SOS-mediated MANT-dGDP displacement at 200 uM by microplate reader analysis; method in brief: as §2
Sequence of GTPase KRas (Homo sapiens), P01116 [G12C] (P01116 whole entry G12C): as the sequence (P01116 whole entry, looked up) above, with G12C counted along it

[7] = Binding affinity to 6His-TEV-SH-HRas(1 to 166) (unknown origin)/6His-TEV-SH-SOS (unknown origin) complex by nuclear magnetic resonance analysis; design: species or system Homo sapiens

Row | inhibition (Homo sapiens [1]) | inhibition (Homo sapiens [3]) | Kd [7] [µM] | Structure (SMILES) | other results
1 | inactive | inactive | – | CCN1C(=O)C=C(c2cc(C#N)cc(C(=O)O)c2)C1=O | inhibition [2]: inactive
2 | inactive | inactive | – | CCN1C(=O)C=C(c2cccc(C(N)=O)c2)C1=O | inhibition [2]: inactive; inhibition [4]: Active; inhibition [5]: Active; inhibition [6]: Active
3 | – | – | 3000 | Nc1ccc(S(=O)(=O)N2CCCCC2=O)cc1 | –
4 | – | – | 1700 | OC1(c2ccc(Br)cc2)CCNCC1 | –
5 | – | – | 1600 | CSc1nc(-c2c(C)cccc2C)nc(N2CCNCC2)n1 | –
6 | 40% | inactive | – | CCN1C(=O)C=C(c2cc(Cl)cc(C(N)=O)c2)C1=O | –
7 | – | – | 1300 | Brc1ccc(CN2CCCC2)cc1 | –
8 | – | – | 6000 | COc1ccc(S(=O)(=O)Nc2nccs2)cc1 | –
9 | – | – | 6000 | Brc1ccc2cc[nH]c2c1 | –
10 | – | – | 6000 | Nc1ccc(S(=O)(=O)NC(=O)C2CC2)cc1 | –
11 | 40% | inactive | – | O=C1C=CC(=O)N1C1CCS(=O)(=O)C1 (stereo not drawn) | –
12 | inactive | inactive | – | CCN1C(=O)C=C(c2cccc(CN)c2)C1=O | inhibition [2]: inactive
